Measurements gathered from unrelated publications.
Lines come from different studies, so protocols differ.
ALK C1156Y: ALK tyrosine kinase receptor (ALK, Homo sapiens, UniProt Q9UM73, C1156Y)
ALK: ALK tyrosine kinase receptor (ALK, Homo sapiens, UniProt Q9UM73)
ALK L1196M: ALK tyrosine kinase receptor (ALK, Homo sapiens, UniProt Q9UM73, L1196M)

| SMILES | target | read-out | method | concentration | remaining binding [%] |
| --- | --- | --- | --- | --- | --- |
| CC1CCCN1c1nccc(-c2cnn3ncccc23)n1 (stereo not shown) | ALK C1156Y | binding |  | 1 µM | 48 |
| Cc1c(NC(=O)c2cc(C(N)=O)nc3cc(F)ccc23)c(C(F)(F)F)nn1Cc1ccc(C(C)(C)C)cc1 | ALK | cell-free assay | competition with immobilised ligand | 1 µM | 96 |
| N[C@H]1CCN(c2nccc(-c3cnn4ncccc34)n2)C1 | ALK L1196M | binding |  | 1 µM | 74 |
| CC1=C(C#N)[C@@H](c2ccc3[nH]nc(C)c3c2)C(C#N)=C(c2ccc(Cl)cc2)N1 | ALK C1156Y | cell-free assay | competition with immobilised ligand | 1 µM | 100 |
| Cc1cnc(Nc2ccc(C(=O)N3CCC(N4CCCC4)CC3)cc2)nc1-c1cc2ccccc2s1 | ALK C1156Y | binding | competition with immobilised ligand | 1 µM | 34 |
| CN(CCCC(F)(F)F)c1nccc(-c2cnn3ncccc23)n1 | ALK | binding |  | 1 µM | 97 |
| O=C(NCC1CCOCC1)c1n[nH]cc1NC(=O)c1c(F)cccc1F | ALK | binding | competition with immobilised ligand | 1 µM | 93 |
| C[C@H]1CCN(c2nccc(-c3cnn4ncccc34)n2)C1 | ALK | binding |  | 1 µM | 82 |
| c1cncc(-c2cccc(Nc3nccc(NC4CCCCC4)n3)c2)c1 | ALK C1156Y | binding | competition with immobilised ligand | 10 µM | 37 |
| Nc1ncc2c(n1)-c1c([nH]c3ccc(C#CC4CC4)cc13)CCCC2 | ALK L1196M | binding | competition with immobilised ligand | 1 µM | 86 |
| F[C@@H]1CCN(c2nccc(-c3cnn4ncccc34)n2)C1 | ALK | binding |  | 1 µM | 100 |
| O=C(c1ccc(Nc2nccc(-c3cc4ccccc4s3)n2)cc1)N1CCC(N2CCCC2)CC1 | ALK C1156Y | binding | competition with immobilised ligand | 1 µM | 77 |
| CC(=O)N1CCC(c2ccc(C(=O)NC3=NCCN3)cc2C(F)(F)F)CC1 | ALK C1156Y | cell-free assay | competition with immobilised ligand | 1 µM | 100 |
| CN(C)c1nccc(-c2cnc3ncccn23)n1 | ALK | binding |  | 1 µM | 73 |
| O=C(c1ccc(Nc2ncc(Cl)c(-c3cc4ccccc4s3)n2)cc1)N1CCC(N2CCCC2)CC1 | ALK | binding | competition with immobilised ligand | 1 µM | 68 |
| Cc1noc([C@H]2C[C@@H](c3ccc(C(F)(F)F)cc3)CN(C(=O)N3CCS(=O)(=O)C3)C2)n1 | ALK | cell-free assay | competition with immobilised ligand | 1 µM | 100 |
| COc1cnc(Nc2cccc(S(N)(=O)=O)c2)nc1N1CCN(c2ccccc2)CC1 | ALK L1196M | binding | competition with immobilised ligand | 1 µM | 100 |
| CCC(=O)N[C@@H]1CC[C@H](C(=O)N(C)c2ccc(-c3nc4ccccc4o3)cc2)C1 | ALK | cell-free assay | competition with immobilised ligand | 1 µM | 99 |
| COc1ncc2cc3ccccc3nc2c1C#N | ALK L1196M | cell-free assay | competition with immobilised ligand | 5 µM | 94 |
